A short description of data set [1]: Toxicity in Balb/C mouse assessed as drug tolerability at 50 mg/kg, po by LC/MS/MS analysis. The note with it: in vivo. Type of data set: organism-based.
Data set [2] can be described thus: Oral bioavailability in Balb/C mouse at 12.5 mg/kg in presence of ABT by LC/MS/MS analysis. The class given is ADME, organism-based. The settings on record: in vivo. An outline of the steps: (§1)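 Female Balb/c mice (n = 3 per route) dosed i.v. 2 mg/kg and p.o. 12.5 mg/kg. 1-Aminobenzotriazole, a CYP450 inhibitor, was given p.o. at 50 mg/kg 2 h before each dose. Parameters were derived from blood concentration–time profiles.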

The nature of data set [3]: Volume of distribution at steady state in Balb/C mouse plasma at 12.5 mg/kg, po or 2 mg/kg, iv in presence of ABT by LC/MS/MS analysis. The class given is ADME, organism-based. The note with it: in vivo. An outline of the steps:
as §1

Data set [4] is described as follows: Toxicity in Balb/C mouse assessed as drug tolerability at 12.5 mg/kg, po by LC/MS/MS analysis. The class given is organism-based. The note with it: in vivo.
Data set [5] can be described thus: Selectivity index, ratio of IC50 for human U2OS cells to IC50 for intracellular Trypanosoma cruzi infected in human U2OS cells. Type of data set: toxicity, cell-based. In short, it runs like this: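 Host U2OS cell counts and intracellular parasite infection ratio were read from the same 72 h DRAQ5-stained confocal imaging assay. CC50 and EC50 came from 4-parameter logistic fits, and the selectivity index is their ratio.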

Data set [6] in a line: AUC (0 to last) in Balb/C mouse at 50 mg/kg, po or 0.1 mg/kg, iv by LC/MS/MS analysis. Type of data set: ADME, organism-based. On the set-up: dose 50 mg/kg, route po. The note with it: in vivo. An outline of the steps: (§2)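 Female Balb/c mice dosed i.v. 0.1 mg/kg as part of a five-compound cassette, and p.o. 50 mg/kg, without ABT. PK parameters came from concentration–time profiles. Brain-to-plasma ratio was taken at 1 h.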

Data set [7] in a line: Half life in Balb/C mouse at 50 mg/kg, po by LC/MS/MS analysis. The class given is ADME, organism-based. The note with it: in vivo. An outline of the steps:
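Female Balb/c mice received a single i.v. dose of 1 mg/kg and a single oral dose of 50 mg/kg. PK parameters came from blood concentration–time profiles. Brain-to-plasma ratio was taken at 0.5 h.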

Data set [8] can be described thus: Toxicity in Balb/C mouse assessed as drug tolerability at 50 mg/kg, po bid measured after 5 days by LC/MS/MS analysis. The class given is organism-based. The settings on record: in vivo, 120 h, time 5 day. An outline of the steps: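 Healthy female mice, one per group, were dosed orally twice daily for 5 days at 10, 50 or 100 mg/kg, with vehicle controls (0.5% HPMC/0.5% benzyl alcohol/0.4% Tween 80 in water). Readouts were mortality, clinical signs, body weight, food consumption and gross pathology.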

A short description of data set [9]: AUC (0 to last) in Balb/C mouse at 12.5 mg/kg, po or 2 mg/kg, iv in presence of ABT by LC/MS/MS analysis. The settings on record: in vivo. On the set-up: dose 12.5 mg/kg, route po. The class given is ADME, organism-based. In short, it runs like this:
as §1

Data set [10] can be described thus: Half life in Balb/C mouse plasma at 2 mg/kg, iv in presence of ABT by LC/MS/MS analysis. The class given is ADME, organism-based. In short, it runs like this: as §1
Data set [11] in a line: Cmax in Balb/C mouse at 50 mg/kg, po or 0.1 mg/kg, iv by LC/MS/MS analysis. Also on record: dose 50 mg/kg, route po. The settings on record: in vivo. Type of data set: ADME, organism-based. An outline of the steps: as §2
The nature of data set [12]: Toxicity in BALB/c mouse infected with acute Trypanosoma cruzi CL Brener assessed as adverse effects at 50 mg/kg, po bid. Type of data set: organism-based. The settings on record: in vivo.
Data set [13] is described as follows: Volume of distribution at steady state in Balb/C mouse plasma at 50 mg/kg, po or 0.1 mg/kg, iv by LC/MS/MS analysis. Type of data set: ADME, organism-based. The note with it: in vivo. An outline of the steps: as §2
Data set [14] can be described thus: Plasma protein binding in mouse at 2 uM incubated for 6 hrs by LC/MS/MS analysis. The class given is ADME.
Data set [15] is described as follows: Oral bioavailability in Balb/C mouse plasma at 50 mg/kg by LC/MS/MS analysis. The note with it: in vivo. The class given is ADME, organism-based.
Data set [16] relates to Trypanosoma cruzi. Description: Antitrypanosomal activity against intracellular Trypanosoma cruzi infected in human U2OS cells assessed as parasite growth inhibition incubated for 72 hrs by confocal microscopy. Type of data set: functional, organism-based. The note with it: Trypanosoma cruzi, U2OS, 72 h.
Data set [17] deals with Trypanosoma cruzi. The data set is described as follows: Antitrypanosomal activity against acute-stage Trypanosoma cruzi CL Brener infected in BALB/c mouse assessed as reduction in parasite burden at 50 mg/kg, po bid administered for 5 days by bioluminescence imaging based analysis relative to control. The class given is functional. The note with it: time 5 day. On the set-up: scale not given: the % may be the effect or the level left.

Data set [18] is described as follows: Kinetic solubility of compound in aqueous buffer at pH 6.8 incubated for 16 to 24 hrs by HPLC analysis. The class given is physicochemical. The note with it: time 16-24 hrs, read-out: Kinetic_solubility.
A short description of data set [19]: Half life in Balb/C mouse plasma at 12.5 mg/kg, po in presence of ABT by LC/MS/MS analysis. The class given is ADME, organism-based. In short, it runs like this: as §1
The nature of data set [20]: Intrinsic clearance in human liver microsomes at 1 uM incubated for 15 to 30 mins by LC/MS/MS analysis. The class given is ADME, Microsome. The settings on record: time 15-30 min. In general terms: Liver microsomes are a subcellular fraction often used to study metabolism.
Data set [21] in a line: Cmax in Balb/C mouse at 12.5 mg/kg, po or 2 mg/kg, iv in presence of ABT by LC/MS/MS analysis. The class given is ADME, organism-based. On the set-up: dose 12.5 mg/kg, route po. The note with it: in vivo. An outline of the steps: as §1
A short description of data set [22]: Permeability of compound incubated for 3 hrs by PAMPA assay. The class given is ADME. The settings on record: read-out: permeability. (In general: PAMPA measures passive passage across an artificial lipid membrane.)
Data set [23] is described as follows: Ratio of drug level in Balb/C mouse brain to plasma at 50 mg/kg, po or 0.1 mg/kg, iv measured after 1 hr by LC/MS/MS analysis. Type of data set: ADME, organism-based. In short, it runs like this:
as §2

The nature of data set [24]: Intrinsic clearance in mouse liver microsomes at 1 uM incubated for 15 to 30 mins by LC/MS/MS analysis. Type of data set: ADME, Microsome. The settings on record: time 15-30 min.

Values after ≈ are worked out from the molar mass of the structure shown.

`c1ccc(-c2nc(N3CCC(c4ccccn4)C3)c3ccccc3n2)nc1` (racemic): the Activity result is “Non-Toxic” in data set [1]; “Toxic” in data set [4]; “Non-Toxic” in [8]; “Non-Toxic” in data set [12]; 89.9% in the data set on Trypanosoma cruzi [17]. Moreover, the F amounted to 67% in data set [2] and 50% in data set [15]. Further, the Vdss in data set [3] came to 0.94 L/kg; in data set [13] it was 0.77 L/kg. In addition, the “Selectivity Index” value in data set [5] was 9.1. Besides, the AUC(0-t) in [6] is 9610 ng·h/mL; in [9], 26900 ng·h/mL. In addition, the figures for the half-life in data set [7], in data set [10] and in [19] were 7.2 h, 1 h and 3.3 h, respectively. Moreover, the Cmax in data set [11] was 3360 ng/mL; in [21] it was 4243 ng/mL. Moreover, the PPB in [14] was found to be 99.9%. Besides, the IC50 in the data set on Trypanosoma cruzi [16] was found to be 790 nM. Besides, the solubility kinetic in data set [18] was 83 µg/mL (≈ 235 µM). The molecule further gave a CLint in data set [20] of 73 µL/min/mg. Besides, the Papp at 3 h in data set [22] was found to be 31.9 ×10⁻⁶ cm/s. Moreover, the BPR in data set [23] is listed as 1.66. Besides, the “intrinsic clearance (CLint)” value in [24] was 258 µL/min/mg.

For orientation: AUC(0-t) means the area under the concentration-time curve up to a stated or last time point. The term half-life denotes how long it takes for the measured level to halve. The Cmax is the highest concentration seen after dosing. A word on the IC50: it is the concentration needed to halve the response being measured.

Values taken from ChEMBL document CHEMBL5316304, “Collaborative Virtual Screening Identifies a 2-Aryl-4-aminoquinazoline Series with Efficacy in an In Vivo Model of Trypanosoma cruzi Infection” (J Med Chem, 2023).
